The labels stand for the following.
B1: Osa-1-4 twister ribozyme (parent)
chain: CCGCCUAACACUGCCAAUGCCGGUCCCAAGCCCGGAUAAAAGUGGAGGGGGCGG

The variants in this data set derive from B1. Put plainly: self-cleavage, relative activity (ratio to wild type); higher = more cleavage; co-transcriptional. Summed up:
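The 48 positions downstream of the cleavage site in a DNA template for a 54-nucleotide Oryza sativa twister ribozyme carried 97 % wild-type base and 1 % of each other base. After in vitro transcription (2 h, 37 °C) with co-transcriptional self-cleavage, the RNA was reverse-transcribed with a template-switching oligonucleotide, PCR-amplified and deep-sequenced. Relative activity is the fraction cleaved, judged by reads with or without upstream sequence and normalised to wild type.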
A38U G35A: the self-cleavage stood at 0.83.

With A38U G30C, the self-cleavage amounted to 0.04.

Regarding A38U G30A, the self-cleavage was 0.04.

As to A38U G30U, the self-cleavage was found to be 0.04.

Turning to A38U G45A, the self-cleavage was 0.23.

Turning to A38U G45U, the self-cleavage was 0.09.

A38U G45C: the self-cleavage came to 0.06.

For A39C G53C, the self-cleavage is 0.06.

Turning to A39C G53A, the self-cleavage was 0.37.

For the variant A39C G53U, the self-cleavage was 0.12.

With A39C G13A, the self-cleavage was 0.06.

In the case of A39C G13C, the self-cleavage worked out at 0.02.

As to A39C G13U, the self-cleavage came out at 0.03.

A39G C25U: the self-cleavage came to 0.53.

Take A39G C25A: the self-cleavage amounted to 0.07.

For A39G C25G, the self-cleavage turned out to be 0.07.

For the variant A39C G22C, the self-cleavage worked out at 0.05.

In the case of A39C G22U, the self-cleavage is 0.41.

Regarding A39C G22A, the self-cleavage turned out to be 0.78.

In the case of A39C A7G, the self-cleavage was determined as 0.12.

For the variant A39C A7U, the self-cleavage stood at 0.06.

In the case of A39C A7C, the self-cleavage turned out to be 0.06.

Consider A39G C20U, for which the self-cleavage came to 0.96.

For A39G C20G, the self-cleavage was 0.13.

Consider A39G C20A, for which the self-cleavage worked out at 0.91.

As for A39C C27G, the self-cleavage is 0.06.

Regarding A39C C27A, the self-cleavage is 0.11.

As for A39C C27U, the self-cleavage turned out to be 0.09.

On to A39C C33A, for which the self-cleavage came to 0.06.

Consider A39C C33G, for which the self-cleavage came out at 0.07.

Regarding A39C C33U, the self-cleavage amounted to 0.38.

As to A38G G49C, the self-cleavage worked out at 0.08.

In the case of A38G G49U, the self-cleavage came to 0.13.

As to A38G G49A, the self-cleavage was found to be 0.13.

For A38U C9G, the self-cleavage was found to be 0.84.

A38U C9U: the self-cleavage was found to be 0.74.

Turning to A38U C9A, the self-cleavage was 0.42.

With A39G, the self-cleavage is 1.

On to A39C, for which the self-cleavage stood at 0.99.

For A39C C26U, the self-cleavage is 0.35.

With A39C C26G, the self-cleavage is 0.07.

On to A39C C26A, for which the self-cleavage was 0.04.

A39G A46C: the self-cleavage was 0.05.

For the variant A39G A46G, the self-cleavage was found to be 0.06.

Regarding A39G A46U, the self-cleavage amounted to 0.09.

Consider A38U A7C, for which the self-cleavage was determined as 0.05.

As for A38U A7G, the self-cleavage was determined as 0.24.

Regarding A38U A7U, the self-cleavage amounted to 0.12.

For A39G C9G, the self-cleavage was found to be 0.66.

As for A39G C9U, the self-cleavage is 0.73.

As to A39G C9A, the self-cleavage stood at 0.39.

In the case of A39C U37A, the self-cleavage was 0.92.

Consider A39C U37C, for which the self-cleavage came to 1.02.

Turning to A39C U37G, the self-cleavage is 0.98.

Regarding A39C C21U, the self-cleavage is 0.97.

As to A39C C21G, the self-cleavage was found to be 0.08.

Turning to A39C C21A, the self-cleavage was 0.22.

For the variant A38U U43G, the self-cleavage worked out at 0.47.

In the case of A38U U43C, the self-cleavage came out at 0.39.

As to A38U U43A, the self-cleavage came out at 0.95.

Consider A38G G47A, for which the self-cleavage came out at 0.19.

Consider A38G G47U, for which the self-cleavage is 0.17.

For the variant A38G G47C, the self-cleavage was 0.08.

As for A39C G45U, the self-cleavage worked out at 0.06.

Consider A39C G45A, for which the self-cleavage stood at 0.08.

For A39C G45C, the self-cleavage was determined as 0.05.

On to A38U A39C, for which the self-cleavage is 0.96.

As to A38U A39G, the self-cleavage came to 0.64.

Regarding A38U A39U, the self-cleavage amounted to 0.97.

With A39C G30U, the self-cleavage came to 0.03.

As to A39C G30C, the self-cleavage worked out at 0.04.

On to A39C G30A, for which the self-cleavage was 0.04.

A38G U43A: the self-cleavage was 0.89.

On to A38G U43C, for which the self-cleavage amounted to 0.35.

With A38G U43G, the self-cleavage was found to be 0.62.

As to A38U G23U, the self-cleavage came out at 0.07.

In the case of A38U G23A, the self-cleavage was found to be 0.33.

On to A38U G23C, for which the self-cleavage is 0.07.

Regarding A38U C32U, the self-cleavage came out at 0.11.

In the case of A38U C32G, the self-cleavage was found to be 0.12.

A38U C32A: the self-cleavage is 0.08.

For A38U, the self-cleavage came to 1.01.

Regarding A38G G42U, the self-cleavage turned out to be 0.12.

With A38G G42A, the self-cleavage stood at 0.7.

With A38G G42C, the self-cleavage amounted to 0.23.

Consider A38G G45C, for which the self-cleavage was found to be 0.07.

As to A38G G45A, the self-cleavage amounted to 0.26.

As for A38G G45U, the self-cleavage turned out to be 0.09.

As to A39C G51C, the self-cleavage is 0.05.

As for A39C G51U, the self-cleavage is 0.21.

As to A39C G51A, the self-cleavage stood at 0.53.

For A38U A8G, the self-cleavage came out at 0.52.

A38U A8C: the self-cleavage came to 0.09.

A38U A8U: the self-cleavage is 0.25.

On to A38U C33U, for which the self-cleavage amounted to 0.79.

In the case of A38U C33G, the self-cleavage amounted to 0.05.

Take A38U C33A: the self-cleavage turned out to be 0.1.

With A38G G35U, the self-cleavage was 0.86.

A38U G13U: the self-cleavage turned out to be 0.03.

Regarding A38U G13A, the self-cleavage came to 0.11.

With A38U G13C, the self-cleavage amounted to 0.03.

As to A38G G54C, the self-cleavage turned out to be 0.94.

For the variant A38G G54U, the self-cleavage was 0.94.

Turning to A38G G54A, the self-cleavage came out at 0.92.

On to A38U C20U, for which the self-cleavage amounted to 0.98.

For A38U C20A, the self-cleavage worked out at 0.82.

For A38U C20G, the self-cleavage worked out at 0.15.

On to A39G A7C, for which the self-cleavage amounted to 0.04.

Regarding A39G A7G, the self-cleavage was 0.31.

Take A39G A7U: the self-cleavage was determined as 0.08.

Consider A38G G44U, for which the self-cleavage was 0.95.

Consider A38G G44C, for which the self-cleavage came out at 0.98.

As for A38G G44A, the self-cleavage is 0.93.

As to A38G G50C, the self-cleavage worked out at 1.

As for A38G G50U, the self-cleavage amounted to 1.

As to A38G G50A, the self-cleavage worked out at 0.74.

On to A38U U37A, for which the self-cleavage was determined as 1.03.

With A38U U37G, the self-cleavage came to 1.03.

On to A38U U37C, for which the self-cleavage was found to be 1.04.

For A39C C15G, the self-cleavage is 0.16.

Take A39C C15U: the self-cleavage came out at 0.57.

On to A39C C15A, for which the self-cleavage stood at 0.23.

In the case of A38U U18G, the self-cleavage came out at 0.85.

Consider A38U U18A, for which the self-cleavage worked out at 0.92.

As for A38U U18C, the self-cleavage came out at 0.93.

On to A38U G53A, for which the self-cleavage came out at 0.81.

In the case of A38U G53C, the self-cleavage was 0.09.

For the variant A38U G53U, the self-cleavage was 0.27.

Take A39C C20U: the self-cleavage worked out at 0.94.

Take A39C C20A: the self-cleavage worked out at 0.87.

As for A39C C20G, the self-cleavage was 0.1.

Regarding A39C A8G, the self-cleavage stood at 0.23.

For the variant A39C A8C, the self-cleavage is 0.09.

As to A39C A8U, the self-cleavage is 0.1.

With A39C G50C, the self-cleavage was determined as 0.67.

Regarding A39C G50U, the self-cleavage amounted to 1.

Regarding A39C G50A, the self-cleavage is 0.64.

On to A38G G48A, for which the self-cleavage worked out at 0.11.

In the case of A38G G48C, the self-cleavage was 0.1.

For the variant A38G G48U, the self-cleavage stood at 0.07.

Regarding A39C G44U, the self-cleavage came to 0.88.

In the case of A39C G44A, the self-cleavage was 0.71.

For the variant A39C G44C, the self-cleavage was 0.93.

For the variant A39C C52G, the self-cleavage is 0.96.

Consider A39C C52U, for which the self-cleavage was determined as 1.06.

As to A39C C52A, the self-cleavage amounted to 1.

In the case of A38U C27U, the self-cleavage was found to be 0.15.

Take A38U C27G: the self-cleavage came to 0.08.

In the case of A38U C27A, the self-cleavage amounted to 0.14.

As to A38U A46U, the self-cleavage was determined as 0.07.

With A38U A46C, the self-cleavage was determined as 0.06.

A38U A46G: the self-cleavage turned out to be 0.05.

A38U G19C: the self-cleavage came out at 0.04.

For A38U G19A, the self-cleavage turned out to be 0.57.

Turning to A38U G19U, the self-cleavage was 0.22.

On to A38U G34U, for which the self-cleavage was 0.77.

As to A38U G34A, the self-cleavage amounted to 0.78.

Regarding A38U G34C, the self-cleavage amounted to 0.5.

As for A38U G42C, the self-cleavage came to 0.17.

Take A38U G42U: the self-cleavage came out at 0.08.

For A38U G42A, the self-cleavage came to 0.6.

For A38U A40U, the self-cleavage stood at 0.55.

As to A38U A40C, the self-cleavage came out at 0.06.

Consider A38U A40G, for which the self-cleavage is 0.64.

For the variant A39C A41C, the self-cleavage turned out to be 0.37.

As for A39C A41U, the self-cleavage stood at 0.96.

Regarding A39C A41G, the self-cleavage stood at 0.23.

Values taken from the RNAGym collection of RNA variant scans (doi:10.1002/anie.201605470).
